For 95 molecules, cytotoxicity results are on record in ChEMBL document CHEMBL4513216, “Probing the Open Global Health Chemical Diversity Library for Multistage-Active Starting Points for Next-Generation Antimalarials” (ACS Infect Dis, 2020).

The nature of this data set: Toxicity liver stage against HepG2, at 10uM. It counts as cell-based. On the set-up: test concentration 10 uM, cell line HepG2-A16-CD81EGFP. To be noted: human, HepG2-A16-CD81EGFP cells; read-out: INHIBITION
The gist of the method:
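Uninfected HepG2-A16-CD81EGFP cells, 3 × 10^3 per well, 1536-well, plated on prespotted compound at 10 μM final, parasite-free screening media added to match infected plates; puromycin 10 μM positive, DMSO 0.5% negative; run in parallel with 48 h PbLuc assay at 37 °C, 5% CO2; viability by CellTiter-Glo luminescence, normalized to controls.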
In the case of `COc1ccnc(NCc2ccccc2Cn2cccn2)n1`, the cytotoxicity at 10 µM is -0.81%.

On to `CNC(=O)C(C)(C)N1CCC[C@H]1C(=O)NCCN1CCOCC1`, for which the cytotoxicity at 10 µM came to 3.29%.

Consider `CC(=O)N1CCC(N2CCOC[C@H]2c2nc(-c3ccc(Cl)s3)c[nH]2)CC1`, for which the cytotoxicity at 10 µM amounted to 2.29%.

On to `CS(=O)(=O)NC[C@H]1Cn2c(-c3ccc4c(c3)OCCO4)cnc2CO1`, for which the cytotoxicity at 10 µM is -11.1%.

`COCC1CN(Cc2ccc(OC)cc2)S(=O)(=O)c2cnccc2O1` (stereo not given): the cytotoxicity at 10 µM was -1.78%.

As to `COc1ccc(C(=O)N2CC(=O)N(C3CCC3)CC(O)C2)c(OC)c1` (stereo not given), the cytotoxicity at 10 µM was -0.373%.

For the molecule `CCS(=O)(=O)N1CC(=O)N(Cc2ccccc2OC)CC(O)C1` (stereo not given), the cytotoxicity at 10 µM was -95.5%.

As to `COC1CN(C(=O)Cc2cccs2)CCC(=O)N(C)c2ccccc21` (stereo not given), the cytotoxicity at 10 µM was -11.6%.

On to `CC(C)CNC(=O)c1cn(-c2ccccn2)c(=O)c2ccccc12`, for which the cytotoxicity at 10 µM was 0.318%.

With `CC(C)(C)OC(=O)Cn1cccc(S(=O)(=O)N2CCCCCC2)c1=O`, the cytotoxicity at 10 µM is -2.28%.

Turning to `Cc1nc(C)c(CC(=O)NCc2ccc(F)cc2F)s1`, the cytotoxicity at 10 µM was -91.9%.

On to `Cc1nccn1-c1ccc(=O)n(CCNC(=O)Cc2ccccc2)n1`, for which the cytotoxicity at 10 µM is -4.17%.

As to `O=C(CN1C(=O)CCC1=O)NCc1cc(C2CC2)n(C2CCCC2)n1`, the cytotoxicity at 10 µM came out at 1.74%.

For `O=C(NCc1cccs1)C1CCCN(c2cc(-n3cncn3)ncn2)C1` (stereo not given), the cytotoxicity at 10 µM was found to be 0.827%.

For `CC(=O)N1CCCC2(CCN(Cc3ccc(Cl)c(F)c3)C2)C1` (stereo not given), the cytotoxicity at 10 µM amounted to 9.58%.

`Cn1cnc(S(=O)(=O)N2CCO[C@H]3[C@H](OCC4CC4)CC[C@@H]32)c1`: the cytotoxicity at 10 µM was found to be 8.31%.

Take `Cc1cc(C(=O)N2CCc3c(CN(C)C)nn(C)c3C2)[nH]n1`: the cytotoxicity at 10 µM was -3.25%.

`O=C(c1ccnnc1)N1CCO[C@H]2[C@H](Oc3cccnc3)CC[C@@H]21`: the cytotoxicity at 10 µM was found to be 8.39%.

As to `O=C(O)c1nnn(Cc2cccc(C(F)(F)F)c2)c1-c1ccncc1`, the cytotoxicity at 10 µM is 1.93%.

On to `O=c1[nH]c2nc(NC3CC3)ncc2c(=O)n1-c1ccc(F)cc1`, for which the cytotoxicity at 10 µM was -4.06%.

With `O=C(NCCCn1ccnc1)C1CCC(=O)N1Cc1cccs1` (stereo not given), the cytotoxicity at 10 µM was -4.94%.

As for `CC(C)NC(=O)[C@H]1CN(Cc2ccccc2)C[C@@H]1C(=O)c1ccccc1`, the cytotoxicity at 10 µM was 7.84%.

For `Cc1noc(C)c1-c1cccc(C2CN(S(=O)(=O)N(C)C)CCO2)n1` (stereo not given), the cytotoxicity at 10 µM turned out to be 11.4%.

For `Cc1ncccc1C(=O)N1CCC2(CCc3ccccc3C(=O)N2)C1` (stereo not given), the cytotoxicity at 10 µM came out at 4.28%.

For `CCCn1nc(C)c(CN(CCN(C)C)Cc2ccccn2)c1C`, the cytotoxicity at 10 µM is -0.641%.

For the molecule `CN(C(=O)NC1CC1)C1CCN(c2ccc(Cl)cc2)CC1`, the cytotoxicity at 10 µM was -8.39%.

With `Cc1ccc(C(C)NC(=O)N2CCN(C(=O)CC(F)(F)F)CC2)o1` (stereo not given), the cytotoxicity at 10 µM was 43.3%.

Consider `Cc1ccc(O)c(CNc2cccc(CN3CCN(C)CC3)c2)n1`, for which the cytotoxicity at 10 µM was -2%.

With `CCOCCOC(C)C(=O)Nc1ccc2ccn(CC(=O)NC)c2c1` (stereo not given), the cytotoxicity at 10 µM amounted to 2.3%.

On to `CCc1ccccc1CNC(=O)NCc1cnn(C)c1`, for which the cytotoxicity at 10 µM turned out to be 2.14%.

For `Cc1cc(C(=O)NCC2SCCc3ccccc32)no1` (stereo not given), the cytotoxicity at 10 µM came to 3.41%.

Regarding `CC(C)OCCC(=O)NCC(c1c(F)cccc1F)N(C)C` (stereo not given), the cytotoxicity at 10 µM was -1.19%.

As for `CC1CCN(Cc2ccccc2CNC(=O)C2CNC(=O)N2)CC1` (stereo not given), the cytotoxicity at 10 µM amounted to 2.16%.

On to `CC1(C)CN(C(CNS(C)(=O)=O)c2ccc(Cl)cc2)CCO1` (stereo not given), for which the cytotoxicity at 10 µM was 9.12%.

For the molecule `COc1ccc(Br)c(NC(=O)NCc2ncnn2C)c1`, the cytotoxicity at 10 µM was 5.41%.

As for `Cc1cc(CN2CCN(C(=O)CCc3ccco3)CC2)on1`, the cytotoxicity at 10 µM was -2.6%.

In the case of `Cc1cnn(CC2CCCCN2C(=O)Cn2nc(C)c(Cl)c2C)c1` (stereo not given), the cytotoxicity at 10 µM was -6.24%.

As to `CCn1ccnc1CN1CCN(CCc2ccccn2)CC1C` (stereo not given), the cytotoxicity at 10 µM is -8.74%.

For `Cc1nc(C2(NC(=O)NCc3cc(C#N)ccc3F)CCCC2)no1`, the cytotoxicity at 10 µM was -4.2%.

Regarding `CC(C)(O)CN1CCN(C(=O)C2CSc3ccccc3O2)CC1` (stereo not given), the cytotoxicity at 10 µM came out at 2.16%.

On to `O=C1CN(CCS(=O)(=O)c2ccc(Cl)cc2)CCN1`, for which the cytotoxicity at 10 µM was -9.2%.

With `O=C1NCCO[C@H]2CN(C(=O)Cc3cccs3)CC[C@@H]12`, the cytotoxicity at 10 µM was -98.8%.

Take `COCCNC(=O)c1nc(-c2cn(C)cn2)n2ccccc12`: the cytotoxicity at 10 µM is -104%.

For `CC(C)(O)CCc1cccc(C(=O)N2Cc3cnn(CCO)c3C2)c1`, the cytotoxicity at 10 µM is 4.62%.

Take `COCCN1CCC(C(=O)N(C)Cc2cccc(Cl)c2)C1` (stereo not given): the cytotoxicity at 10 µM was -28.6%.

For the molecule `CCC(c1nc(CC(C)C)nn1-c1ccccn1)n1cccn1` (stereo not given), the cytotoxicity at 10 µM was -8.74%.

On to `CCc1ncc(C(=O)N2CC(N3CCCCC3)C2)cn1`, for which the cytotoxicity at 10 µM is -4.68%.

As for `CC(C)N1CCC(CC(=O)NCc2cc(O)ncn2)CC1`, the cytotoxicity at 10 µM amounted to 7.81%.

Turning to `Cc1noc(C)c1CCCNC(=O)C1CCN(C(=O)C2CCC2)CC1`, the cytotoxicity at 10 µM turned out to be 3.72%.

In the case of `CC1(Cc2cccnc2)NCCc2[nH]cnc21` (stereo not given), the cytotoxicity at 10 µM was determined as 12.1%.

With `CN1CCC(c2n[nH]c(=O)n2-c2cccc(Cl)c2)CC1`, the cytotoxicity at 10 µM turned out to be 33.9%.

For `CSCC[C@@H](CO)n1ccnc1-c1ccncc1`, the cytotoxicity at 10 µM turned out to be 7.21%.

Turning to `CC1=CCN(S(=O)(=O)c2cccc(C(=O)N3CCCN(C)CC3)c2)CC1`, the cytotoxicity at 10 µM was -2.36%.

As for `CC1=NC2(CCN(CC(C)c3ccccc3)CC2)C(=O)N1` (stereo not given), the cytotoxicity at 10 µM was determined as 5.33%.

With `COCCC(=O)N1CCC2(CC1)CC(c1ccccc1)CN(C1CC1)C2` (stereo not given), the cytotoxicity at 10 µM was -0.173%.

`NC(=O)C1CN(c2ncnc3c2Cc2ccccc2OC3)CCO1` (stereo not given): the cytotoxicity at 10 µM turned out to be 0.0255%.

Regarding `CCN1CCC2(CC1)c1nc[nH]c1CCN2S(C)(=O)=O`, the cytotoxicity at 10 µM came out at 6.33%.

Consider `O=C(CC1COCCN1)NCCc1nc(Cc2ccccc2)no1` (stereo not given), for which the cytotoxicity at 10 µM was -2.81%.

As to `CC(CN1CCCC1)C(=O)NCC1CCN(c2cnn(C)c(=O)c2)CC1` (stereo not given), the cytotoxicity at 10 µM was found to be 0.301%.

As to `COCC1CCN(S(=O)(=O)NCC2COc3ccccc3C2)CC1` (stereo not given), the cytotoxicity at 10 µM came out at 7.64%.

Consider `COc1cccc(CN(C)C(C)c2nccs2)c1OCCn1ccnc1` (stereo not given), for which the cytotoxicity at 10 µM was -0.21%.

For `Cc1ccc(-c2cc(-c3c(C)nn(CCO)c3C)c(C#N)c(N)n2)cc1`, the cytotoxicity at 10 µM is 15%.

`CCc1cnc(C)nc1NCc1nc(COC)no1`: the cytotoxicity at 10 µM amounted to 3.24%.

For `Cc1nnc2n1CCN(C(=O)c1cc3cc(F)ccc3[nH]1)C2`, the cytotoxicity at 10 µM is 3.28%.

For the molecule `Cc1ccc(OCCC(=O)N2CCCC(n3nc(C)nc3C)C2)cc1` (stereo not given), the cytotoxicity at 10 µM was -2.15%.

Turning to `CCc1csc(C2CCCN(C(=O)c3ccccn3)C2)n1` (stereo not given), the cytotoxicity at 10 µM was 1.36%.

Consider `CCCn1nc2c(cc1=O)CN(Cc1nc(C)c(C)o1)CC2`, for which the cytotoxicity at 10 µM is -6.16%.

For the molecule `O=C1COc2ccc(C(=O)NS(=O)(=O)c3ccccc3Cl)cc2N1`, the cytotoxicity at 10 µM is -7.03%.

Regarding `O=C1COc2ccc(C(=O)NS(=O)(=O)c3ccccc3F)cc2N1`, the cytotoxicity at 10 µM is -0.185%.

With `O=C(CCCOc1ccccc1)N1CCCC1Cn1cccn1` (stereo not given), the cytotoxicity at 10 µM is -7.83%.

As for `O=C(c1cc(Cl)cc2cccnc12)N1CCN(CCO)CC1`, the cytotoxicity at 10 µM is -2.07%.

Take `CCc1nnc(NC(=O)Cc2c(C)nc(C)[nH]c2=O)s1`: the cytotoxicity at 10 µM is -14.4%.

Consider `CC(=O)N1CCCN(C(=O)NCCNc2cnccn2)CC1`, for which the cytotoxicity at 10 µM was -2.28%.

`CN(CC1(O)CCCCC1)C1CCCN(Cc2noc(C3CC3)n2)C1` (stereo not given): the cytotoxicity at 10 µM is -17.3%.

With `CCc1nc(C2CCCN2C(=O)CCc2ccc3c(c2)OCO3)no1` (stereo not given), the cytotoxicity at 10 µM is -4.62%.

For the molecule `Cc1cccc(-c2nc(CN3CCCCC3Cn3cncn3)no2)c1` (stereo not given), the cytotoxicity at 10 µM is -3.2%.

On to `Cc1noc(CCCC(=O)NC(C)c2ccccn2)n1` (stereo not given), for which the cytotoxicity at 10 µM is -10.9%.

For the molecule `CCc1ccc(C(=O)N2CCN(CCS(C)(=O)=O)CC2)o1`, the cytotoxicity at 10 µM was -8.03%.

For `c1cc(NCc2ccncc2)nc(C2CCCN2)c1` (stereo not given), the cytotoxicity at 10 µM is -2.55%.

Consider `CC(CNCc1ccc(F)cc1)Oc1ccccn1` (stereo not given), for which the cytotoxicity at 10 µM worked out at 6.97%.

For `CC(C)NC(=O)CC1COC2(CCN(Cc3cccnc3)CC2)C1` (stereo not given), the cytotoxicity at 10 µM is 0.405%.

On to `Cc1ccc(CN2CC[C@H]3[C@H]2CCN3S(=O)(=O)C2CC2)s1`, for which the cytotoxicity at 10 µM was 7.74%.

As for `O=C([C@@H]1CN(Cc2nccs2)C[C@H]2OCC[C@H]21)N1CCOCC1`, the cytotoxicity at 10 µM is -105%.

Take `O=C(NC1CC1)[C@@H]1CN(Cc2ccc3c(c2)OCO3)C[C@H]2OCC[C@H]21`: the cytotoxicity at 10 µM is -1.79%.

As for `CN(C)CCN1CCC2(CCN(C(=O)c3ccncc3)CC2)C1=O`, the cytotoxicity at 10 µM came out at 0.0515%.

As to `Cc1noc(C)c1CN1C[C@H](C)[C@]2(CCN(Cc3cccnc3)C2=O)C1`, the cytotoxicity at 10 µM came to 4.59%.

`c1cnc(N2CC3(CCN(Cc4cccnc4)C3)C2)nc1`: the cytotoxicity at 10 µM is -4.87%.

Take `CO[C@@H]1CCN(S(=O)(=O)N(C)C)[C@@H]2CN(Cc3ccncc3)C[C@@H]21`: the cytotoxicity at 10 µM was determined as 15.1%.

Take `CCn1ncc2c1C(COCC1CC1)N(Cc1ccccn1)CC2` (stereo not given): the cytotoxicity at 10 µM is 10.9%.

Take `CCn1ncc2c1C(COCC1CC1)N(Cc1nccs1)CC2` (stereo not given): the cytotoxicity at 10 µM is 10.6%.

With `CC(C)NC(=O)CC1COC2(CCN(Cc3ccsc3)CC2)C1` (stereo not given), the cytotoxicity at 10 µM was -1.6%.

In the case of `Cc1ccc(CN2CC[C@H]3NC(=O)CC[C@@H]32)o1`, the cytotoxicity at 10 µM was -5.28%.

Turning to `CN(C)Cc1nc2c(o1)CN(C(=O)NCc1cccc(F)c1)C2`, the cytotoxicity at 10 µM was determined as 5.32%.

For `CC=C(C)C(=O)NS(=O)(=O)c1ccc(C(F)(F)F)cn1`, the cytotoxicity at 10 µM amounted to 3.95%.

Take `CC(C)NC(=O)CC1[C@H]2CN(C(=O)Cc3ccccn3)C[C@@H]12` (stereo not given in full): the cytotoxicity at 10 µM was determined as 12%.
